Results of several laboratories.
Each line is one published result; the experiments were not run side by side.

COc1ccc(F)cc1C(=O)NCc1ccc(-c2nn([C@@H](C)C(F)(F)F)c(N)c2C(N)=O)cc1 has a renal clearance of 4.83 mL/min (male human, urine; oral, 200 mg).
CN(C)C(=O)c1cc2cnc(Nc3ccc(N4CCNCC4)cn3)nc2n1C1CCCC1 has a CL/F of 343 mL/min (human, plasma; oral, multiple doses, steady state, patients).
The renal clearance of CC(C)n1c(C2CCNCC2)nc2c([N+](=O)[O-])c(Br)c(Br)cc21 is reported as 13.7 mL/min (human, urine; oral, 75 mg, single dose).
C=CC(=O)NC1CCN(c2ncc3ncnc(Nc4ccc(Oc5ccc6c(c5)ncn6C)c(C)c4)c3n2)CC1 has a clearance of 106 mL/min (male human, plasma; intravenous, 100 µg, single dose, healthy volunteers).
The CL/F of C[C@@H](Oc1ccc(S(C)(=O)=O)cc1C(=O)N1C[C@@H]2C[C@]2(c2cc(C(F)(F)F)on2)C1)C(F)(F)F is reported as 73.1 mL/min (human, plasma; oral, 10 mg, single dose, fed).
For COc1ccc2c(c1)CN(C(=O)CCN1CCC(Cc3ccccc3)CC1)CC[S@@+]2[O-], the clearance was 162 mL/min (male human, plasma; intravenous, 0.4 mg/kg, healthy volunteers).
For CN1CCC(COc2cnc(-c3cccc(Cn4nc(-c5cccc(C#N)c5)ccc4=O)c3)nc2)CC1, the clearance was about 3 mL/min/kg (human, plasma; intravenous, single dose).
The CL/F of OC[C@H]1O[C@@H](c2cc(Cc3ccc(C4CC4)cc3)c(Cl)c3c2CCO3)[C@H](O)[C@@H](O)[C@@H]1O is reported as 173 mL/min (human, plasma; oral, 0.3 mg, single dose, fed, healthy volunteers).
With CC(C)C[C@H](NC(=O)[C@H](CC(C)C)NC(=O)[C@H](Cc1c[nH]c2ccccc12)NC(=O)[C@H](CCC(=O)O)NC(=O)[C@@H](NC(=O)[C@H](Cc1ccccc1)NC(=O)[C@H](CCC(=O)O)NC(=O)[C@H](CCCCNC(=O)COCCOCCNC(=O)COCCOCCNC(=O)CC[C@H](NC(=O)CCCCCCCCCCCCCCCCCCC(=O)O)C(=O)O)NC(=O)[C@H](C)NC(=O)[C@H](CCCCN)NC(=O)[C@H](CCCCN)NC(=O)[C@H](CCC(=O)O)NC(=O)[C@H](CC(=O)O)NC(=O)[C@H](CC(C)C)NC(=O)[C@H](Cc1ccc(O)cc1)NC(=O)[C@H](CCCCN)NC(=O)[C@H](CO)NC(=O)[C@H](Cc1ccc(O)cc1)NC(=O)[C@H](CC(=O)O)NC(=O)[C@H](CO)NC(=O)[C@@H](NC(=O)[C@H](Cc1ccccc1)NC(=O)[C@@H](NC(=O)CNC(=O)[C@H](CCC(N)=O)NC(=O)C(C)(C)NC(=O)[C@@H](N)Cc1c[nH]cn1)[C@@H](C)O)[C@@H](C)O)C(C)C)C(=O)N[C@@H](CCC(=O)O)C(=O)NCC(=O)NCC(=O)N1CCC[C@H]1C(=O)N[C@@H](CO)C(=O)N[C@@H](CO)C(=O)NCC(N)=O the CL/F was 0.333 mL/min (human, plasma; subcutaneous, 16 mg, multiple doses, once daily, steady state, patients).
The clearance of N#Cc1cccc(-c2ccc3ncc(-c4cc(F)cc(F)c4)c(N4CCC(N)CC4)c3c2)c1O is reported as 85 mL/min (human, plasma; intravenous, 50 µg).
